Reference: ChEMBL document CHEMBL4477254, “Synthesis and biological evaluation of some novel triazole hybrids of curcumin mimics and their selective anticancer activity against breast and prostate cancer cell lines” (Bioorg Med Chem Lett, 2016)

What follows are compounds tested on MDA-MB-231 (assay: Cytotoxicity against human MDA-MB-231 cells assessed as decrease in cell viability after 24 hrs by MTT assay). Settings: MDA-MB-231, 24 h.
Format: functional, cell-based
Outline: (§1)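 Cell viability by MTT after 24 h compound exposure; curcumin as standard. IC50 in µM from three independent experiments, expressed as mean ± SE.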

| SMILES | IC50 [µM] |
| --- | --- |
| Cc1ccc(/C=C2\CN(C(=S)SCc3cn(Cc4ccccc4F)nn3)C/C(=C\c3ccc(C)cc3)C2=O)cc1 | 91.5 |
| COc1ccc(/C=C2\CN(Cc3cn(Cc4ccccc4Cl)nn3)C/C(=C\c3ccc(OC)cc3)C2=O)cc1 | > 100 |
| COc1cccc2c1C(=O)c1c(O)c3c(c(O)c1C2=O)C[C@@](O)(C(=O)CO)C[C@@H]3O[C@H]1C[C@H](N)[C@H](O)[C@H](C)O1 [DOXORUBICIN] | 1.6 |
| O=C1/C(=C/c2ccccc2F)CN(C(=S)SCc2cn(Cc3cccc(Cl)c3)nn2)C/C1=C\c1ccccc1F | > 100 |
| COc1ccc(/C=C2\CN(C(=S)SCc3cn(Cc4ccccc4Cl)nn3)C/C(=C\c3ccc(OC)cc3)C2=O)cc1 | > 100 |
| Cc1ccc(/C=C2\CN(C(=S)SCc3cn(Cc4ccccc4Cl)nn3)C/C(=C\c3ccc(C)cc3)C2=O)cc1 | 93.2 |
| COc1ccc(/C=C2\CN(Cc3cn(Cc4cccc(Cl)c4)nn3)C/C(=C\c3ccc(OC)cc3)C2=O)cc1 | 98 |

Each compound was assayed on PC-3 (assay: Cytotoxicity against human PC3 cells assessed as decrease in cell viability after 24 hrs by MTT assay). Settings: PC-3, 24 h.
Format: functional, cell-based
Outline: as §1

| SMILES | IC50 [µM] |
| --- | --- |
| Cc1ccc(/C=C2\CN(C(=S)SCc3cn(Cc4ccccc4F)nn3)C/C(=C\c3ccc(C)cc3)C2=O)cc1 | > 80 |
| COc1ccc(/C=C2\CN(Cc3cn(Cc4ccccc4Cl)nn3)C/C(=C\c3ccc(OC)cc3)C2=O)cc1 | 36.3 |
| O=C1/C(=C/c2ccccc2F)CN(C(=S)SCc2cn(Cc3cccc(Cl)c3)nn2)C/C1=C\c1ccccc1F | 80 |
| COc1ccc(/C=C2\CN(C(=S)SCc3cn(Cc4ccccc4Cl)nn3)C/C(=C\c3ccc(OC)cc3)C2=O)cc1 | 60.1 |
| Cc1ccc(/C=C2\CN(C(=S)SCc3cn(Cc4ccccc4Cl)nn3)C/C(=C\c3ccc(C)cc3)C2=O)cc1 | > 80 |
| COc1ccc(/C=C2\CN(Cc3cn(Cc4cccc(Cl)c4)nn3)C/C(=C\c3ccc(OC)cc3)C2=O)cc1 | 32.5 |

These compounds were tested on HEK293 (assay: Cytotoxicity against human HEK293 cells assessed as decrease in cell viability after 24 hrs by MTT assay). Settings: HEK293, 24 h.
Format: cell-based
Outline: as §1

| SMILES | IC50 [µM] |
| --- | --- |
| COc1cccc2c1C(=O)c1c(O)c3c(c(O)c1C2=O)C[C@@](O)(C(=O)CO)C[C@@H]3O[C@H]1C[C@H](N)[C@H](O)[C@H](C)O1 [DOXORUBICIN] | 7.2 |
| COc1ccc(/C=C2\CN(Cc3cn(Cc4cccc(Cl)c4)nn3)C/C(=C\c3ccc(OC)cc3)C2=O)cc1 | > 100 |

The compounds below were run on DU-145 (assay: Potency index, ratio of curcumin IC50 to compound IC50 in human DU145 cells). Settings: not given.
Format: functional
Outline: (§2)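 IC50 came from an MTT viability assay after 24 h compound exposure, with curcumin run as the standard. Values are mean ± SE of three independent experiments. The index is the curcumin IC50 divided by the compound IC50 in the same cell line.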

| SMILES | Ratio IC50 |
| --- | --- |
| COc1ccc(/C=C2\CN(Cc3cn(Cc4ccccc4Cl)nn3)C/C(=C\c3ccc(OC)cc3)C2=O)cc1 | ≤ 9.5 |
| COc1ccc(/C=C2\CN(Cc3cn(Cc4cccc(Cl)c4)nn3)C/C(=C\c3ccc(OC)cc3)C2=O)cc1 | ≤ 9.5 |

These compounds were tested on 4T1 (assay: Potency index, ratio of curcumin IC50 to compound IC50 in mouse 4T1 cells). Settings: not given.
Format: functional
Outline: as §2

| SMILES | Ratio IC50 |
| --- | --- |
| Cc1ccc(/C=C2\CN(C(=S)SCc3cn(Cc4ccccc4F)nn3)C/C(=C\c3ccc(C)cc3)C2=O)cc1 | <=9.3 |
| COc1ccc(/C=C2\CN(Cc3cn(Cc4ccccc4Cl)nn3)C/C(=C\c3ccc(OC)cc3)C2=O)cc1 | <=9.3 |
| Cc1ccc(/C=C2\CN(C(=S)SCc3cn(Cc4ccccc4Cl)nn3)C/C(=C\c3ccc(C)cc3)C2=O)cc1 | <=9.3 |

These compounds were tested on PC-3 (assay: Potency index, ratio of curcumin IC50 to compound IC50 in human PC3 cells). Settings: not given.
Format: functional
Outline: as §2

| SMILES | Ratio IC50 |
| --- | --- |
| COc1ccc(/C=C2\CN(Cc3cn(Cc4ccccc4Cl)nn3)C/C(=C\c3ccc(OC)cc3)C2=O)cc1 | <=5.7 |
| COc1ccc(/C=C2\CN(Cc3cn(Cc4cccc(Cl)c4)nn3)C/C(=C\c3ccc(OC)cc3)C2=O)cc1 | <=5.7 |

The compounds below were run on DU-145 (assay: Cytotoxicity against human DU145 cells assessed as decrease in cell viability after 24 hrs by MTT assay). Settings: DU-145, 24 h.
Format: functional, cell-based
Outline: as §1

| SMILES | IC50 [µM] |
| --- | --- |
| Cc1ccc(/C=C2\CN(C(=S)SCc3cn(Cc4ccccc4F)nn3)C/C(=C\c3ccc(C)cc3)C2=O)cc1 | 80 |
| COc1ccc(/C=C2\CN(Cc3cn(Cc4ccccc4Cl)nn3)C/C(=C\c3ccc(OC)cc3)C2=O)cc1 | 17.8 |
| COc1cccc2c1C(=O)c1c(O)c3c(c(O)c1C2=O)C[C@@](O)(C(=O)CO)C[C@@H]3O[C@H]1C[C@H](N)[C@H](O)[C@H](C)O1 [DOXORUBICIN] | 1.6 |
| O=C1/C(=C/c2ccccc2F)CN(C(=S)SCc2cn(Cc3cccc(Cl)c3)nn2)C/C1=C\c1ccccc1F | > 80 |
| COc1ccc(/C=C2\CN(C(=S)SCc3cn(Cc4ccccc4Cl)nn3)C/C(=C\c3ccc(OC)cc3)C2=O)cc1 | > 80 |
| Cc1ccc(/C=C2\CN(C(=S)SCc3cn(Cc4ccccc4Cl)nn3)C/C(=C\c3ccc(C)cc3)C2=O)cc1 | > 80 |
| COc1ccc(/C=C2\CN(Cc3cn(Cc4cccc(Cl)c4)nn3)C/C(=C\c3ccc(OC)cc3)C2=O)cc1 | 15.4 |

These compounds were tested on MCF7 (assay: Cytotoxicity against human MCF7 cells assessed as decrease in cell viability after 24 hrs by MTT assay). Settings: MCF7, 24 h.
Format: functional, cell-based
Outline: as §1

| SMILES | IC50 [µM] |
| --- | --- |
| Cc1ccc(/C=C2\CN(C(=S)SCc3cn(Cc4ccccc4F)nn3)C/C(=C\c3ccc(C)cc3)C2=O)cc1 | > 100 |
| COc1ccc(/C=C2\CN(Cc3cn(Cc4ccccc4Cl)nn3)C/C(=C\c3ccc(OC)cc3)C2=O)cc1 | > 100 |
| O=C1/C(=C/c2ccccc2F)CN(C(=S)SCc2cn(Cc3cccc(Cl)c3)nn2)C/C1=C\c1ccccc1F | > 100 |
| COc1ccc(/C=C2\CN(C(=S)SCc3cn(Cc4ccccc4Cl)nn3)C/C(=C\c3ccc(OC)cc3)C2=O)cc1 | > 100 |
| Cc1ccc(/C=C2\CN(C(=S)SCc3cn(Cc4ccccc4Cl)nn3)C/C(=C\c3ccc(C)cc3)C2=O)cc1 | > 100 |
| COc1ccc(/C=C2\CN(Cc3cn(Cc4cccc(Cl)c4)nn3)C/C(=C\c3ccc(OC)cc3)C2=O)cc1 | 99 |

Each compound was assayed on 4T1 (assay: Cytotoxicity against mouse 4T1 cells assessed as decrease in cell viability after 24 hrs by MTT assay). Settings: 4T1, 24 h.
Format: functional, cell-based
Outline: as §1

| SMILES | IC50 [µM] |
| --- | --- |
| Cc1ccc(/C=C2\CN(C(=S)SCc3cn(Cc4ccccc4F)nn3)C/C(=C\c3ccc(C)cc3)C2=O)cc1 | 28.4 |
| COc1ccc(/C=C2\CN(Cc3cn(Cc4ccccc4Cl)nn3)C/C(=C\c3ccc(OC)cc3)C2=O)cc1 | 11.4 |
| COc1cccc2c1C(=O)c1c(O)c3c(c(O)c1C2=O)C[C@@](O)(C(=O)CO)C[C@@H]3O[C@H]1C[C@H](N)[C@H](O)[C@H](C)O1 [DOXORUBICIN] | 0.99 |
| O=C1/C(=C/c2ccccc2F)CN(C(=S)SCc2cn(Cc3cccc(Cl)c3)nn2)C/C1=C\c1ccccc1F | > 100 |
| COc1ccc(/C=C2\CN(C(=S)SCc3cn(Cc4ccccc4Cl)nn3)C/C(=C\c3ccc(OC)cc3)C2=O)cc1 | > 100 |
| Cc1ccc(/C=C2\CN(C(=S)SCc3cn(Cc4ccccc4Cl)nn3)C/C(=C\c3ccc(C)cc3)C2=O)cc1 | 49.3 |
| COc1ccc(/C=C2\CN(Cc3cn(Cc4cccc(Cl)c4)nn3)C/C(=C\c3ccc(OC)cc3)C2=O)cc1 | 56.6 |
